Assay results published in ChEMBL document CHEMBL2346518, “Synthesis and evaluation of nicotinamide derivative as anti-angiogenic agents” (Bioorg Med Chem Lett, 2013).
Activity calls are given as the source filed them.

How the values were obtained:
[1] = test system: HUVEC; experiment: Inhibition of VEGF-induced human HUVEC cell migration incubated 1 hr prior to VEGF-challenge measured after 24 hrs by wound healing assay; assay type: functional, cell-based
Method in brief: (§1)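 Wound made with a scraper in near-confluent HUVECs. Cells pretreated 1 h with compound (10–100 nM), then migration induced with VEGF 10 ng/ml. Wound area photographed after 24 h.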

[2] = target: Vascular endothelial growth factor receptor 2 (Homo sapiens) (UniProt P35968); experiment: Inhibition of VEGF-induced VEGFR2 phosphorylation at Tyr1175 in human HUVEC cell incubated 1 hr prior to VEGF-challenge measured after 5 mins by PathScan ELISA
Vascular endothelial growth factor receptor 2 (Homo sapiens), sequence (P35968 whole entry): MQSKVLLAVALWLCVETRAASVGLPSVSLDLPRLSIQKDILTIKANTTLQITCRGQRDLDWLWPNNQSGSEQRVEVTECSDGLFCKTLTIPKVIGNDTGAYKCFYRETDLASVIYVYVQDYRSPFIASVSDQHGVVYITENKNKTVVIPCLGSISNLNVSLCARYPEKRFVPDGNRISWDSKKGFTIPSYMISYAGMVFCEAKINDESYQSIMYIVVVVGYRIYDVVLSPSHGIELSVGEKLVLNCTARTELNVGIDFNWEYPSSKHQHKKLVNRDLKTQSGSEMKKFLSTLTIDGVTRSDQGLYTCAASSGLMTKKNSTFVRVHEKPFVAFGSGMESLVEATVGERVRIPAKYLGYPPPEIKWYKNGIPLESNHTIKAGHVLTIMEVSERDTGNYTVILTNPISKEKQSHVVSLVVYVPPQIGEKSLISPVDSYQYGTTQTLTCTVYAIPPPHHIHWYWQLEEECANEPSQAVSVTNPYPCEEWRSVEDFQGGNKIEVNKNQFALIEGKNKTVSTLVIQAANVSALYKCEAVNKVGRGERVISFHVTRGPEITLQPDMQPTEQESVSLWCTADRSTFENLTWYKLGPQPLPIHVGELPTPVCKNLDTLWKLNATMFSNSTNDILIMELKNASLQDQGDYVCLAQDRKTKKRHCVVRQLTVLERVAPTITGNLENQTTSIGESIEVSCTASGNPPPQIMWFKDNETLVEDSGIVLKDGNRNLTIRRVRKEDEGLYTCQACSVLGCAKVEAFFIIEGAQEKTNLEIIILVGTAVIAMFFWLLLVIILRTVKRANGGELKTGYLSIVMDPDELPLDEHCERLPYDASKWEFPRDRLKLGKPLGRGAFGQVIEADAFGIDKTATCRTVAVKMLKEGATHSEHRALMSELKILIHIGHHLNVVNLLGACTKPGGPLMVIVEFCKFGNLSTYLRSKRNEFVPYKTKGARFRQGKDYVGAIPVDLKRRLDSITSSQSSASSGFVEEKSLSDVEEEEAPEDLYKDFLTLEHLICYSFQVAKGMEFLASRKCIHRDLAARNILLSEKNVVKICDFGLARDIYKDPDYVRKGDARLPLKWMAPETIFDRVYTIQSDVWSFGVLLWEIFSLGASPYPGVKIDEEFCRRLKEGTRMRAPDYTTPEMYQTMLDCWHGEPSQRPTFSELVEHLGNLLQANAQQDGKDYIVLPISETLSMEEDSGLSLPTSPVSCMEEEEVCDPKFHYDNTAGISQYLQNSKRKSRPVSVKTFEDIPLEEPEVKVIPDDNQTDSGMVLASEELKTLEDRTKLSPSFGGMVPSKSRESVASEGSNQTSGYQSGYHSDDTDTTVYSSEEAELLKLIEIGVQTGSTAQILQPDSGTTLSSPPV
Method in brief: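 HUVECs given compound (10, 50 or 100 nM) 1 h before 5 min VEGF (10 ng/ml). VEGFR2 Tyr1175 phosphorylation measured by PathScan ELISA. Means of three experiments ± SD. ANOVA with Dunnett's post-hoc test.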

[3] = target: Vascular endothelial growth factor receptor 2 (Homo sapiens) (UniProt P35968); experiment: Inhibition of VEGF-induced VEGFR2 in human HUVEC cell assessed as AKT phosphorylation at Ser473 incubated 1 hr prior to VEGF-challenge measured after 30 mins by Western blot analysis
Method in brief: (§2)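 HUVECs pretreated 1 h with compound (10, 50 or 100 nM), then stimulated with VEGF 10 ng/ml. Phospho-VEGFR2 read at 5 min and phospho-Akt at 30 min by Western blot.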

[4] = target: Vascular endothelial growth factor receptor 2 (Homo sapiens) (UniProt P35968); experiment: Inhibition of VEGF-induced VEGFR2 phosphorylation at Tyr1175 in human HUVEC cell incubated 1 hr prior to VEGF-challenge measured after 5 mins by Western blot analysis; method in brief: as §2
[5] = target: Vascular endothelial growth factor receptor 2 (Homo sapiens) (UniProt P35968); experiment: Inhibition of VEGF-induced VEGFR in human HUVEC cell assessed as AKT phosphorylation at Ser473 at 10 to 100 nM incubated 1 hr prior to VEGF-challenge measured after 30 mins by Western blot analysis; method in brief: as §2
[6] = target: Vascular endothelial growth factor receptor 2 (Homo sapiens) (UniProt P35968); experiment: Inhibition of VEGF-induced VEGFR phosphorylation at Tyr1175 in human HUVEC cell at 10 to 100 nM incubated 1 hr prior to VEGF-challenge measured after 5 mins by Western blot analysis; method in brief: as §2
[7] = test system: Aorta; experiment: Inhibition of VEGF-induced microvessel sprouting around Sprague-Dawley rat aortic rings; assay type: functional, tissue-based
Method in brief: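 Aortas from Sprague-Dawley rats cleaned of periadventitial fat and cut into 1–1.5 mm rings. Rings embedded in Matrigel with VEGF ± compound (10, 50, 100 nM); medium alone as control. Sprouts fixed and photographed after 7 days at ×100. Three independent experiments.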

[8] = test system: HUVEC; experiment: Inhibition of VEGF-induced human HUVEC cell capillary tube formation incubated prior to VEGF-challenge; assay type: functional, cell-based
Method in brief: (§3)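 HUVECs pretreated 1 h with compound, then seeded at 4 to 7 × 10⁴ cells on growth-factor-reduced Matrigel in EBM with or without VEGF 10 ng/ml. Tubular structures photographed after 6 h at ×100. Means of three experiments ± SD. ANOVA/Dunnett.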

[9] = test system: HUVEC; experiment: Inhibition of VEGF-induced human HUVEC cell capillary tube formation at 10 to 100 nM incubated prior to VEGF-challenge; assay type: functional, cell-based; method in brief: as §3
[10] = test system: HUVEC; experiment: Inhibition of VEGF-induced human HUVEC cell migration at 10 nM incubated 1 hr prior to VEGF-challenge measured after 24 hrs by Trans-well assay; assay type: functional, cell-based
Method in brief: (§4)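 Boyden chamber with 8 μm pore membrane. HUVECs in upper chamber with compound in 0.1% EBM; VEGF 10 ng/ml in lower chamber. Cells that migrated through the pores counted after 24 h. Means of three experiments ± SD. ANOVA with Dunnett's test.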

[11] = test system: HUVEC; experiment: Inhibition of VEGF-induced human HUVEC cell migration incubated 1 hr prior to VEGF-challenge measured after 24 hrs by Trans-well assay; assay type: functional, cell-based; method in brief: as §4
[12] = test system: HUVEC; experiment: Inhibition of VEGF-induced human HUVEC cell migration at 10 to 100 nM incubated 1 hr prior to VEGF-challenge measured after 24 hrs by wound healing assay; assay type: functional, cell-based; method in brief: as §1
[13] = test system: HUVEC; experiment: Inhibition of VEGF-induced human HUVEC cell proliferation incubated 1 hr prior to VEGF-challenge measured after 24 hrs by BrdU incorporation assay; assay type: functional, cell-based
Method in brief: (§5)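 HUVECs pretreated 1 h with compound (100 nM single point, or 10, 50, 100 nM), then VEGF 10 ng/ml for 24 h. BrdU incorporation detected with anti-BrdU monoclonal antibody and peroxidase secondary, absorbance at 450 nm. Means of three experiments ± SD. ANOVA/Dunnett.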

[14] = test system: HUVEC; experiment: Inhibition of VEGF-induced human HUVEC cell proliferation at 10 to 100 nM incubated 1 hr prior to VEGF-challenge measured after 24 hrs by BrdU incorporation assay; assay type: functional, cell-based; method in brief: as §5

Measured: inhibition

CC(c1ncnc(Cl)c1F)N1CCC(Nc2ncccc2C(=O)Nc2cccc(Cl)c2)CC1 (stereo not given)
active: [1] Dose-dependent effect | [2] Dose-dependent effect | [3] Dose-dependent effect | [4] Dose-dependent effect | [5] | [6] | [7] Dose-dependent effect | [8] Dose-dependent effect | [9] | [10] | [11] Dose-dependent effect | [12] Dose-dependent effect | [13] Dose-dependent effect | [14]

O=C(Nc1cccc(Cl)c1)c1cccnc1NC1CCN(Cc2ccccc2)CC1
active: [14]
